Assay: Antiproliferative activity against human A375P cells after 48 hrs by MTT assay
Format: functional, cell-based
How it was run: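 A375P cells in DMEM with 10% FBS at 37 °C, 5% CO2. Seeded at 5×10³ cells/well, held 24 h, then treated with 12-point 3-fold serial dilutions for 48 h. Viability by MTT reduction. IC50 values are means of triplicate experiments.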

Row | Structure (SMILES) | IC50
1 | CNC(=O)c1cc(Oc2ccc(NC(=O)Nc3ccc(Cl)c(C(F)(F)F)c3)cc2)ccn1 [SORAFENIB] | 5.6 µM
2 | COc1cccc(-c2nc3sccn3c2-c2ccnc(NCCNC(=O)Nc3cc(C(F)(F)F)cc(C(F)(F)F)c3)n2)c1 | 4.3 µM
